Bioassay records from PubChem BioAssay.
In the library only some 1% were active in any assay of this set; here they are far more common.
T cell modulator = T cell immune modulation candidate; 2C CD8+ T cell-vesicle binding, flow cytometry; stronger effect = lower value; response (vesicle binding), % at 7 µM; 330,000 compounds, 0.068% hits; AID 2052;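 active means response, share of CD8 T cells binding vesicles, and their 90th percentile fluorescence all below set limits, cut at about 80% in these data, passing the limit was not always enough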;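 further: values below 100% mean blocked vesicle binding to the CD8+ T cells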
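Assay system: 2C TCR transgenic mouse naive CD8+ T cells, MACS-purified | Read-out: CD8+ gate FL2 mean fluorescence as % of same-row positive control | Signal: High-throughput flow cytometry with anti-B7-1 and anti-CD8 staining | Timing: Binding step 1.5 h, 37 °C, antibody labelling 20 min, ice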
UPR CHOP act = activators of apoptotic arm of unfolded protein response (CHOP); CHO-CHOP luciferase reporter, UPR activation, luminescence; percent of tunicamycin response over DMSO baseline; activation, % at 10 µM; 330,000 compounds, 0.34% hits; AID 449763;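 active means at 10 µM dose, activation of 40% or more, normalized to positive control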
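Test system: CHO-CHOP cells, stable luciferase reporter of PERK-eIF2a-CHOP signalling | Quantity: 500 CHO-CHOP cells per well | Buffer or medium: F12 plus 10% serum | Compound dosing: 10 µM single point, 0.5% DMSO | Schedule: 6 h compound treatment, 37 °C | Signal: Luciferase luminescence | Control set: Tunicamycin high control, DMSO low control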
B2AR ag = human beta-2 adrenergic receptor agonism by FAP; P07550; Am2.2-beta2AR cells, FAP receptor internalization, flow cytometry; response, % (test concentration not listed); 340,000 compounds, 0.43% hits; AID 504454;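 active means response above a set limit, near 3 SD of response in nonfluorescent compounds, cut at about 42% in these data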
Target sequence (P07550 whole entry, looked up): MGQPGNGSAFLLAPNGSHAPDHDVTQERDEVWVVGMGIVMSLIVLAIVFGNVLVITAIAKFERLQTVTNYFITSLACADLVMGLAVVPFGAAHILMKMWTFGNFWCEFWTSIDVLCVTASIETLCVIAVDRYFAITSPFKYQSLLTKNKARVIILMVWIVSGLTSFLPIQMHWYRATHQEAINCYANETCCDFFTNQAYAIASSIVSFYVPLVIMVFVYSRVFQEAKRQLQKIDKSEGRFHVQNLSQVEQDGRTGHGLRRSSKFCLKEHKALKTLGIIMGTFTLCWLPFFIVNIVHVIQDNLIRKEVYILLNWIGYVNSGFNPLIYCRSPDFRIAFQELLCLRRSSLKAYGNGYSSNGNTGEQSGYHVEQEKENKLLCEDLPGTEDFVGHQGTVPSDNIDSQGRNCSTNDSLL
XBP1 UPR activ = activators of adaptive arm of unfolded protein response (XBP1); AID 463104; 330,000 compounds, 0.33% hits; CHO-XBP1 luciferase reporter, IRE1-XBP1 UPR activation, luminescence; percent of tunicamycin response, DMSO as zero; activation, % at 20 µM;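 active means versus positive control, 20 µM dose yields 30% or more activation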
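incubation = overnight seeding at 37 °C, 6 h compound treatment at 37 °C | assay system = CHO-XBP1 cells stably carrying IRE1-XBP1-driven luciferase reporter | input = 1000 cells per well | detection = luciferase luminescence | dosing = single point, 20 µM final compound, 1% DMSO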
CHOP UPR conf = confirmation of apoptotic unfolded protein response (CHOP) activators | shares compounds with UPR CHOP act | CHO-CHOP cells, CHOP-luciferase reporter luminescence; percent of tunicamycin response, DMSO as zero | activation, % at 10 µM | 1,000 compounds, 64% hits | AID 463112; in the data active means activation above about 33%
XBP1 UPR conf = adaptive UPR (XBP1) activation, confirmed; shares compounds with XBP1 UPR activ; CHO-XBP1 IRE1-XBP1 luciferase reporter, luminescence; activation, % at 20 µM; 1,000 compounds, 63% hits; AID 485299;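 active means reporter signal at least 30% of the positive control's activation in two or more of four replicate wells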
Large screens that a line does not name were inactive (follow-up assays come after a bar, where shown).

Cc1nn(Cc2c(Cl)cccc2Cl)c(C)c1NC(=O)c1cn(-c2ccccc2)nc1-c1ccccc1	UPR CHOP act 146, XBP1 UPR activ 78 | CHOP UPR conf 76 | XBP1 UPR conf 85
O=C1S/C(=C\C=C\c2ccco2)C(=O)N1c1ccc(O)cc1	UPR CHOP act 168, XBP1 UPR activ 37 | CHOP UPR conf inactive | XBP1 UPR conf inactive
CCOc1ccccc1CN1CCN(Cc2ccc3cc(F)ccc3n2)CC1CCO (stereo unspecified)	none
COc1ccc(/C=c2\s/c(=C(/C#N)C(=O)NCc3ccco3)n(-c3ccccc3)c2=O)cc1	UPR CHOP act 43, XBP1 UPR activ 38 | CHOP UPR conf inactive | XBP1 UPR conf 43
CC(=O)/C=C\c1ccccc1OC(=O)c1cc2ccccc2oc1=O	none
CCOC(=O)c1c(N)sc2c(OCC)c(Br)ccc12	none
Cc1ccc(NC(=O)C(=O)NCC2OCCc3ccccc32)cc1 (stereo unspecified)	none
COc1ccc(-c2cn3cc(Br)cnc3n2)cc1	none
Cc1nn(-c2cccc3cccnc23)c(=O)c2ccccc12	UPR CHOP act 45 | CHOP UPR conf inactive
CC1=NN(c2cccc(C(=O)O)c2)C(=O)/C1=C\C=C/c1ccccc1	UPR CHOP act 94.9 (no result: T cell modulator, B2AR ag) | CHOP UPR conf 129.6
CCOc1cc(/C=N/Nc2cc(C)nc(-n3nc(C)cc3C)n2)ccc1O	UPR CHOP act 86, XBP1 UPR activ 48 | CHOP UPR conf 63 | XBP1 UPR conf inactive
O=C(NC(=S)Nc1ccc(-c2ccccc2)cc1)c1ccccc1	none (no result: T cell modulator, UPR CHOP act, XBP1 UPR activ)
O=C(CCl)N1N=C(c2cccs2)CC1c1ccco1 (stereo unspecified)	UPR CHOP act 59 | CHOP UPR conf 34
Cc1cccc(OCCn2c(=S)[nH]c3ccccc32)c1	none
O=C(NCc1ccc2c(c1)OCO2)c1ccc(Cl)c(S(=O)(=O)NCc2ccccc2)c1	none
CC(Cc1ccc(O)c(O)c1)C(C)Cc1ccc(O)c(O)c1 (stereo unspecified)	UPR CHOP act 83 (no result: B2AR ag) | CHOP UPR conf inactive
CCN(Cc1cc2ccccc2[nH]c1=O)S(=O)(=O)c1ccccc1	none
Oc1ccc(CN2CCCCC2)c2cccnc12	none
Cc1ccc(N(CC(=O)NC2CCCCC2)C(=O)c2ccc(C)s2)cc1	none
Cc1ccc(C(=O)c2c(C)oc3c2C(=O)C(=O)c2ccccc2-3)cc1	UPR CHOP act 64.5, B2AR ag 47.0 | CHOP UPR conf inactive
CCC(=O)Nc1nc2ccc(NC(=O)c3cc(OC)c(OC)c(OC)c3)cc2s1	none
CC(C)(C)c1ccc2c(c1)OC(C(=O)N/N=C/c1ccc([N+](=O)[O-])o1)CO2 (stereo unspecified)	UPR CHOP act 81.1 | CHOP UPR conf inactive
COC(=O)c1cccc(S(=O)(=O)N(Cc2ccco2)Cc2cc3ccc(OC)cc3[nH]c2=O)c1	none
O=C(/C=C/c1cc([N+](=O)[O-])ccc1OC(F)F)Nc1ccc(OC(F)F)cc1	none
Cc1nnc(NC(=O)CSc2nnc(Cc3cccn3C)n2CCc2ccccc2)s1	none
Oc1ccc(/C=N/Nc2cc(N3CCOCC3)nc(N3CCOCC3)n2)cc1O	UPR CHOP act 268, XBP1 UPR activ 59 | CHOP UPR conf 100 | XBP1 UPR conf 42
Brc1ccc(-c2nn3c(-c4ccco4)nnc3s2)o1	none
CCN(CC)S(=O)(=O)c1ccc(N/N=C(\C)c2ccc3c(c2)OCO3)c([N+](=O)[O-])c1	UPR CHOP act 155, XBP1 UPR activ 211 | CHOP UPR conf 63 | XBP1 UPR conf 155
CC(C)Cc1nc(N2CCN(C(=O)C(C)C)CC2)c(C#N)c2c1CCC2	UPR CHOP act 40.2 | CHOP UPR conf inactive
FC(F)(F)c1nnc2c(Sc3ccc(Cl)cc3)nc3ccccc3n12	UPR CHOP act 84, XBP1 UPR activ 59 | CHOP UPR conf 127 | XBP1 UPR conf 55
Cc1nn(Cc2c(Cl)cccc2Cl)c(C)c1NC(=O)c1sc2ccccc2c1Cl	UPR CHOP act 49, XBP1 UPR activ 65 | CHOP UPR conf 40 | XBP1 UPR conf 67
Cn1c(N)c(C(=O)COC(=O)Cc2ccc(Cl)c(Cl)c2)c(=O)n(C)c1=O	none
Cn1nc(C(F)(F)F)c(/C=N/OC(=O)c2ccccc2)c1SCc1ccccc1Cl	UPR CHOP act 52, XBP1 UPR activ 91 | CHOP UPR conf 100 | XBP1 UPR conf 115
CCc1ccc2[nH]c(=O)c(C(c3nnnn3CCOC)N3CCN(c4ccc(F)cc4)CC3)cc2c1 (stereo unspecified)	none
Cc1cccnc1Nc1nc(-c2ccccn2)cs1	UPR CHOP act 451 | CHOP UPR conf 471
Cc1noc2ncnc(Sc3ccc(Br)cc3)c12	UPR CHOP act 228.9 | CHOP UPR conf 124.2
CC(=O)Nc1ccc(-c2cc(-c3ccccc3)nc(-c3ccccc3)n2)cc1	none
COc1ccc(NC(=O)c2nc(S(=O)(=O)Cc3cccc(C)c3)ncc2Cl)c(OC)c1	UPR CHOP act 61.4 | CHOP UPR conf 295.9
Cc1cc(=O)[nH]c(SCC(=O)NCCOc2ccccc2)n1	none
CC(C)n1cc(CN2CCC(C(=O)Nc3cccc(-c4cscn4)c3)CC2)cn1	none
COc1ccc(C2=CC(=O)N(Nc3ccccc3)C2=O)cc1	UPR CHOP act 47.9 (no result: B2AR ag) | CHOP UPR conf 149.4
CC1(C)OC(=O)C(=CNn2cnc3ccccc3c2=O)C(=O)O1	none
CC(c1ccccc1)N1CC(C(=O)Nc2nccs2)CC1=O (stereo unspecified)	none
COc1ccc(/C=C/C(=O)Nc2ccc(OC)cc2[N+](=O)[O-])cc1	none
COc1ccc(C(=O)NCc2ccc(OCCN(C)C)cc2)cc1OC	none
Cc1cc(C)c2c(ccc3ccccc32)n1	none (no result: T cell modulator, UPR CHOP act, XBP1 UPR activ)
O=C(O)c1cccc(-n2c(/C=C/c3ccc([N+](=O)[O-])cc3)nc3ccccc3c2=O)c1	none
N#C/C(=C/c1ccc(O)c(O)c1)C(=O)NCc1ccc(Cl)cc1	UPR CHOP act 103 | CHOP UPR conf inactive
Cc1coc2c1C(=O)C(=O)c1c-2ccc2c(C)cccc12	UPR CHOP act 62 | CHOP UPR conf 37
CCOc1cc(/C=C2/NC(=S)NC2=O)ccc1OCc1ccc([N+](=O)[O-])cc1	UPR CHOP act 165, XBP1 UPR activ 127 | CHOP UPR conf inactive | XBP1 UPR conf 39
CCc1cc(C(=O)c2ccc(C)cc2)c(NC(=O)CCl)s1	UPR CHOP act 108.0 | CHOP UPR conf 113.7
CCc1ccc2[nH]c(=O)c(CN(Cc3ccc(F)cc3)C(c3nnnn3CCN3CCOCC3)C(C)C)cc2c1 (stereo unspecified)	UPR CHOP act 55, XBP1 UPR activ 38 | CHOP UPR conf inactive | XBP1 UPR conf inactive
